The values below come from ChEMBL document CHEMBL4359831, “Chemoproteomics of an Indole-Based Quinone Epoxide Identifies Druggable Vulnerabilities in Vancomycin-Resistant Staphylococcus aureus” (J Med Chem, 2019).

In brackets after ≈: the same amount, converted by molar mass. Activity calls are given as the source filed them. The calls are words filed in the database; no cut-off is given here.

Series [1] has as its system Staphylococcus aureus. In words: Antibacterial activity against vancomycin-resistant Staphylococcus aureus SA-HIP-14300 after 16 to 18 hrs by CLSI M07-A10 protocol based dilution method. It is filed as functional.
In series [2] the test system is Staphylococcus aureus. The experiment in a line: Binding affinity to Staphylococcus aureus ATCC 29213 Thioredoxin at 10 uM in presence of 9-(Pent-4-yn-1-yl)-1a,10a-dihydro-2H-oxireno[2',3':4,5]-benzo[1,2-a]carbazole-2,10(9H)-dione after 1 hr by biotin-azide fluorescence dependent LC-MS/MS-based ABPP assay. The method in brief:
(§1)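 Competitive LC–MS/MS ABPP on S. aureus soluble proteome. Pretreatment 1 h with DMSO, compound (10 μM), comparator (10 μM) or iodoacetamide (10 mM). Chase with alkyne probe (10 μM, 1 h), then Cu-catalysed click with biotin-azide and LC–MS/MS. Targets were proteins at ratio ≤0.1 versus DMSO in the compound and IAM groups and ~1 in the comparator group.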

A short description of series [3]: Cytotoxicity against African green monkey Vero cells after 72 hrs by MTT assay. The class given is cell-based. Conditions: chlorocebus sabaeus. In general terms: Tetrazolium dyes change colour on reduction, which living cells bring about.
The subject of series [4] is Staphylococcus aureus. The experiment in a line: Antibacterial activity against vancomycin-resistant Staphylococcus aureus SA-71080 after 16 to 18 hrs by CLSI M07-A10 protocol based dilution method. The class given is functional.
Series [5] concerns Pseudomonas aeruginosa. In words: Antibacterial activity against Pseudomonas aeruginosa ATCC 27853 after 16 to 18 hrs by CLSI M07-A10 protocol based dilution method. It is filed as functional.
In series [6] the test system is Staphylococcus aureus. The experiment in a line: Antibacterial activity against vancomycin-resistant Staphylococcus aureus HIP11714 after 16 to 18 hrs by CLSI M07-A10 protocol based dilution method. It is filed as functional.
The nature of series [7]: L-cysteine reactivity in pH 7.4 phosphate buffer assessed as compound remaining at 100 uM incubated for 1 hr by HPLC analysis.
The target in series [8] is T1, 2-dehydropantoate 2-reductase (Staphylococcus aureus) (UniProt A0A0J9X283).
T1 sequence (whole entry): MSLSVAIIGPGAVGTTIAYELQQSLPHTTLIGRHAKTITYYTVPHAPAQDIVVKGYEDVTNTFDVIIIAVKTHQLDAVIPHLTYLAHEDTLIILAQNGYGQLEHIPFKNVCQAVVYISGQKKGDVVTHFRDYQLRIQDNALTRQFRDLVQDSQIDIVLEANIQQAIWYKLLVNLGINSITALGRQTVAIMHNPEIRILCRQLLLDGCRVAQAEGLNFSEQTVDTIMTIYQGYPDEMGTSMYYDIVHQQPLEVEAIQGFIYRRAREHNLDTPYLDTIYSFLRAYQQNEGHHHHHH
The experiment in a line: Binding affinity to Staphylococcus aureus ATCC 29213 2-dehydropantoate 2-reductase at 10 uM in presence of 9-(Pent-4-yn-1-yl)-1a,10a-dihydro-2H-oxireno[2',3':4,5]-benzo[1,2-a]carbazole-2,10(9H)-dione after 1 hr by biotin-azide fluorescence dependent LC-MS/MS-based ABPP assay. The method in brief: as §1

The subject of series [9] is Staphylococcus aureus. In words: Binding affinity to Staphylococcus aureus ATCC 29213 Hydroxyethylthiazole kinase at 10 uM in presence of 9-(Pent-4-yn-1-yl)-1a,10a-dihydro-2H-oxireno[2',3':4,5]-benzo[1,2-a]carbazole-2,10(9H)-dione after 1 hr by biotin-azide fluorescence dependent LC-MS/MS-based ABPP assay. The method in brief: as §1
Series [10] concerns Staphylococcus aureus. The experiment in a line: Bactericidal activity against Staphylococcus aureus ATCC 29213 at 1 to 10 times MIC preincubated up to 24 hrs under shaking condition followed by bacterial plating on Tryptic Soy agar and measured after 18 to 20 hrs by time kill assay. The class given is functional, organism-based.
Series [11] relates to Staphylococcus aureus. The experiment in a line: Binding affinity to Staphylococcus aureus ATCC 29213 DAPDC at 10 uM in presence of 9-(Pent-4-yn-1-yl)-1a,10a-dihydro-2H-oxireno[2',3':4,5]-benzo[1,2-a]carbazole-2,10(9H)-dione after 1 hr by biotin-azide fluorescence dependent LC-MS/MS-based ABPP assay. The method in brief:
as §1

In series [12] the target is T2, Arsenate reductase (Staphylococcus aureus) (UniProt P0A006).
T2 sequence (whole entry): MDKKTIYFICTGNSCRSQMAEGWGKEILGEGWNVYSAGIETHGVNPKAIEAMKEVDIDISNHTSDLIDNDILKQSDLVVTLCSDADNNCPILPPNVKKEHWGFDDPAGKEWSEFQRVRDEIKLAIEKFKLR
In words: Binding affinity to Staphylococcus aureus ATCC 29213 Arsenate reductase at 10 uM in presence of 9-(Pent-4-yn-1-yl)-1a,10a-dihydro-2H-oxireno[2',3':4,5]-benzo[1,2-a]carbazole-2,10(9H)-dione after 1 hr by biotin-azide fluorescence dependent LC-MS/MS-based ABPP assay. The method in brief:
as §1

For series [13], the system named is Enterococcus faecalis. The experiment in a line: Antibacterial activity against Enterococcus faecalis B3119 after 16 to 18 hrs by CLSI M07-A10 protocol based dilution method. It is filed as functional.
Series [14] deals with Klebsiella pneumoniae. The experiment in a line: Antibacterial activity against Klebsiella pneumoniae ATCC BAA-1705 after 16 to 18 hrs by CLSI M07-A10 protocol based dilution method. The class given is functional.
The test system of series [15] is Staphylococcus aureus. The experiment in a line: Binding affinity to Staphylococcus aureus ATCC 29213 MarR family transcriptional regulator at 10 uM in presence of 9-(Pent-4-yn-1-yl)-1a,10a-dihydro-2H-oxireno[2',3':4,5]-benzo[1,2-a]carbazole-2,10(9H)-dione after 1 hr by biotin-azide fluorescence dependent LC-MS/MS-based ABPP assay. The method in brief: as §1
The test system of series [16] is Staphylococcus aureus. In words: Binding affinity to Staphylococcus aureus ATCC 29213 MEP-cytidylyltransferase at 10 uM in presence of 9-(Pent-4-yn-1-yl)-1a,10a-dihydro-2H-oxireno[2',3':4,5]-benzo[1,2-a]carbazole-2,10(9H)-dione after 1 hr by biotin-azide fluorescence dependent LC-MS/MS-based ABPP assay. The method in brief:
as §1

The nature of series [17]: Chemical reactivity assessed as thiolated-adduct formation at 25 uM using 4-nitrobenzyl thiol after 1 hr by HPLC analysis. It is filed as physicochemical.
Series [18] concerns Staphylococcus aureus. The experiment in a line: Binding affinity to Staphylococcus aureus ATCC 29213 HxlR family transcriptional regulator at 10 uM in presence of 9-(Pent-4-yn-1-yl)-1a,10a-dihydro-2H-oxireno[2',3':4,5]-benzo[1,2-a]carbazole-2,10(9H)-dione after 1 hr by biotin-azide fluorescence dependent LC-MS/MS-based ABPP assay. The method in brief:
as §1

In series [19] the test system is Erythrocyte. In words: Toxicity in human erythrocytes assessed as induction of hemolysis at 100 ug/ml incubated under shaking condition for 1 hr by spectrophotometric method. It is filed as cell-based.
Series [20] in a line: Selectivity index, ratio of CC50 for African green monkey Vero cells to MIC90 for Staphylococcus aureus ATCC 29213. The class given is toxicity. Conditions: read-out: Selectivity Index.
Series [21] deals with Staphylococcus aureus. In words: Antibacterial activity against vancomycin-resistant Staphylococcus aureus HIP14300 after 16 to 18 hrs by CLSI M07-A10 protocol based dilution method. The class given is functional.
The test system of series [22] is Staphylococcus aureus. In words: Binding affinity to Staphylococcus aureus ATCC 29213 DNA polymerase III subunit beta at 10 uM in presence of 9-(Pent-4-yn-1-yl)-1a,10a-dihydro-2H-oxireno[2',3':4,5]-benzo[1,2-a]carbazole-2,10(9H)-dione after 1 hr by biotin-azide fluorescence dependent LC-MS/MS-based ABPP assay. The method in brief: as §1
Series [23] concerns Staphylococcus aureus. In words: Antibacterial activity against vancomycin-resistant Staphylococcus aureus SA-HIP-15178 after 16 to 18 hrs by CLSI M07-A10 protocol based dilution method. The class given is functional.

As for `CC(C)n1c2ccccc2c2ccc3c(c21)C(=O)C1OC1C3=O` (stereo not drawn), the MIC was found to be 0.5 µg/mL (≈ 1.64 µM) in [1]; 0.5 µg/mL (≈ 1.64 µM) in [4]; 64 µg/mL (≈ 210 µM) in [5]; 0.5 µg/mL (≈ 1.64 µM) in series [6]; 64 µg/mL (≈ 210 µM) in series [13]; 64 µg/mL (≈ 210 µM) in [14]. In addition, the MIC in series [21] and in [23] was 0.5 µg/mL (≈ 1.64 µM) throughout. Moreover, the result in series [2], in [8], in series [9], in series [10], in series [11] and in series [12] was Active. Also, the result in series [15], in series [16], in [18] and in series [22] was Active. The same molecule displayed a CC50 at 72 h in [3] of more than 25 µg/mL. Moreover, the Activity in series [7] was 34%; in series [17] it was “Active”; in series [19] it was “Non-Toxic”. Moreover, in [20], the selectivity ratio was more than 200.

The term MIC denotes the lowest concentration that inhibits growth of the organism. The term CC50 denotes the concentration at which the toxic effect on the cells reaches its halfway point.
